The values that follow come from ChEMBL document CHEMBL1129246, “Cardiovascular characterization of pyrrolo[2,1-d][1,5]benzothiazepine derivatives binding selectively to the peripheral-type benzodiazepine receptor (PBR): from dual PBR affinity and calcium antagonist activity to novel and selective calcium entry blockers” (J Med Chem, 1996).

The target of experiment [1] is T1, Translocator protein (Rattus norvegicus, UniProt P16257). Briefly: Ability to inhibit [3H]-PK 11195 binding to peripheral-type benzodiazepine receptor(PBR) in rat cerebral cortex homogenate; Not active. The format is tissue-based.
Experiment [2] concerns the target T2, Voltage-dependent L-type calcium channel subunit alpha-1C (Rattus norvegicus, UniProt P22002). Briefly: Ability to inhibit [3H]nitrendipine binding to the L-type calcium channel receptor(CCR) in rat heart homogenate. The format is tissue-based. The essentials:
(§1)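 Rat hearts perfused through the aorta with ice-cold saline, then homogenised in 50 mM Na-HEPES pH 7.4, filtered through cheesecloth and washed five times. Incubated 90 min at 0 °C in the dark with 3×10^-10 M [3H]nitrendipine; compounds in 5% DMSO. IC50 by log-probit analysis of six displacer concentrations in triplicate.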

The species entered for experiment [3] is Cavia porcellus. Nature of the experiment: [Ca2+] antagonistic activity on K+ depolarized guinea pig aortic strips (at 5(10e-5) M). The format is functional, Aorta. Put shortly: (§2)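 Guinea pig aortic strips under 1 g resting force, equilibrated 1 h in PSS, then contracted with 80 mmol/L KCl. At plateau (~30 min), compounds in DMSO added cumulatively at 0.1–50 μmol/L and relaxation recorded.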

The species named for experiment [4] is Cavia porcellus. Briefly: Activity of chronotropic negative potency on guinea pig spontaneously beating right atrium. The format is functional, Cardiac atrium. The essentials: (§3)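 Guinea pig atria (300–400 g, either sex) in oxygenated Tyrode at 35 °C, pH 7.4. Right atria beat spontaneously; left atria paced at 1 Hz. Isometric force recorded after 45–60 min stabilisation. Cumulative concentrations 0.1–50 μmol/L in DMSO (bath ≤0.3%). Potency from log concentration–response curves by probit analysis, n = 6–8.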

Experiment [5] is filed under the species Cavia porcellus. Nature of the experiment: Percent decrease of negative inotropic activity on isolated guinea pig left atrium at 5*10e-5 M. The format is functional, Cardiac atrium. Put shortly: as §3
Experiment [6] deals with T3, Voltage-gated L-type calcium channel (Rattus norvegicus, UniProt P22002+Q02485+P27732). Briefly: (§4) Inhibition of [3H]nitrendipine binding to L-type calcium channel receptor(CCR) in rat cerebral cortex homogenate. The format is tissue-based. Put shortly: (§5)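 Male Sprague–Dawley rat cortex homogenised in 50 mM Na-HEPES pH 7.4, washed five times, pellet stored at -70 °C. Incubated 90 min at 0 °C in the dark with 3×10^-10 M [3H]nitrendipine; compounds dissolved in 5% DMSO. Filtration, scintillation counting. IC50 by log-probit analysis of six displacer concentrations in triplicate. Ki by Prusoff's equation using Kd 0.25 nM.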

Experiment [7] addresses T3, Voltage-gated L-type calcium channel. Briefly: Ability to inhibit [3H]nitrendipine binding to the calcium channel receptor(CCR) in rat cerebral cortex homogenate. The format is tissue-based.
For experiment [8], the species on record is Cavia porcellus. Nature of the experiment: Percent decrease of negative inotropic activity on isolated guinea pig left atrium at 1*10e-5 M. The format is functional, Cardiac atrium. Put shortly:
as §3

Experiment [9] has as its target T3, Voltage-gated L-type calcium channel. The description is as §4. The format is tissue-based. The essentials: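 Male Sprague–Dawley rat cortex homogenised in 50 mM Na-HEPES pH 7.4, washed five times, pellet stored at -70 °C. Incubated 90 min at 0 °C in the dark with 3×10^-10 M [3H]nitrendipine; compounds dissolved in 5% DMSO. Filtration, scintillation counting. IC50 by log-probit analysis of six displacer concentrations in triplicate.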
The source holds these as a separate data set.

Experiment [10] is filed under the species Cavia porcellus. Nature of the experiment: Activity of inotropic negative potency on stimulated guinea pig left atrium. The format is functional. As to conditions: Cardiac atrium, read-out: ED50 (the source's name); call rule not given here. The essentials:
as §3

Experiment [11] is filed under the species Cavia porcellus. Briefly: [Ca2+] antagonistic activity on K+ depolarized guinea pig aortic strips (at 5(10e-5) M). The format is functional, Aorta. The essentials: as §2
In experiment [12] the target is T2, Voltage-dependent L-type calcium channel subunit alpha-1C. Nature of the experiment: Ability to inhibit [3H]nitrendipine binding to the L-type calcium channel receptor(CCR) in rat heart homogenate. The format is tissue-based. The essentials:
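Rat heart perfused via aorta with ice-cold saline, homogenized in 50 mM Na-HEPES pH 7.4, filtered through cheesecloth, washed five times at 48000g, and stored at -70 °C. Homogenate incubated 90 min at 0 °C in the dark with 3×10^-10 M [3H]nitrendipine; compounds in 5% DMSO. Bound counts taken after filtration. IC50 by log-probit from six concentrations in triplicate.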

Experiment [13] concerns the target T1, Translocator protein. Nature of the experiment: Ability to inhibit [3H]-PK 11195 binding to peripheral-type benzodiazepine receptor(PBR) in rat cerebral cortex homogenate. The format is tissue-based.
Experiment [14] is filed under the species Cavia porcellus. Nature of the experiment: Percent decrease of negative chronotropic activity on isolated guinea pig spontaneously beating right atrium at 1*10e-4 M. The format is functional, Cardiac atrium.
The species named for experiment [15] is Cavia porcellus. Briefly: Percent decrease of negative chronotropic activity on isolated guinea pig spontaneously beating right atrium at 1*10e-5 M. The format is functional, Cardiac atrium. The essentials:
as §3

For experiment [16], the species on record is Cavia porcellus. Nature of the experiment: IC50 activity of [Ca2+] antagonistic potency on K+ depolarized guinea pig aortic strips. The format is functional. The conditions noted are these: Aorta. The essentials:
as §2

The species entered for experiment [17] is Cavia porcellus. Briefly: Activity of chronotropic negative potency on guinea pig spontaneously beating right atrium. The format is functional, Cardiac atrium. The essentials:
as §3

Experiment [18] has as its target T2, Voltage-dependent L-type calcium channel subunit alpha-1C. Nature of the experiment: Ability to inhibit [3H]nitrendipine binding to the L-type calcium channel receptor(CCR) in rat heart homogenate; Not active. The format is tissue-based. Put shortly: as §1
The species named for experiment [19] is Cavia porcellus. Briefly: [Ca2+] antagonistic activity on K+ depolarized guinea pig aortic strips at 5*10e-5 M. The format is functional, Aorta. The essentials:
as §2

Experiment [20] has as its target T3, Voltage-gated L-type calcium channel. Briefly: Ability to inhibit [3H]nitrendipine binding to the calcium channel receptor(CCR) in rat cerebral cortex homogenate; Not active. The format is tissue-based. The essentials: as §5
For experiment [21], the species on record is Cavia porcellus. Briefly: Percent decrease of negative chronotropic activity on isolated guinea pig spontaneously beating right atrium at 1*10e-6 M. The format is functional, Cardiac atrium. The essentials:
as §3

The species entered for experiment [22] is Cavia porcellus. Briefly: [Ca2+] antagonistic activity on K+ depolarized guinea pig aortic strips at 10e-4 M. As to conditions: Aorta. The format is functional.
Experiment [23] is filed under the species Cavia porcellus. Nature of the experiment: Activity of inotropic negative potency on stimulated guinea pig left atrium. The format is functional. As to conditions: Cardiac atrium, read-out: ED50 (the source's name). Put shortly:
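Isolated left atria from guinea pigs (300–400 g, either sex), Tyrode PSS gassed with 95% O2–5% CO2, 35 °C, pH 7.4, driven at 1 Hz by rectangular pulses; isometric force recorded after 45–60 min stabilization.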

The term IC50 denotes the concentration that gives 50% inhibition. Consider `COc1ccc(C2=C(OC(=O)c3cc(OC)c(OC)c(OC)c3)c3cccn3-c3cc(C(F)(F)F)ccc3S2)cc1`, for which the IC50 entry in experiment [1] was “Not Active”.

By Inhibition is commonly meant the share of the control response that was lost under treatment. The term Ki denotes the dissociation constant of the complex between target and ligand, obtained from inhibition or displacement. In the case of `CC(=O)O[C@@H]1c2ccc(CN(C)C)n2-c2cccc(Cl)c2S[C@@H]1c1ccccc1`, in experiment [2], the IC50 came out at 12 nM. In experiment [3], this compound came in with an Inhibition of 32%. Further, in experiment [4], the ED30 turned out to be 850 nM. In [5], this compound showed a Decrease of 41%. In experiment [6], the Ki turned out to be 13 nM.

In the case of `CC(=O)O[C@@H]1c2ccc(CN(C)C)n2-c2ccccc2S[C@@H]1c1ccccc1`, the IC50 in [7] is reported as 5200 nM.

In the case of `COc1ccc(C2Sc3ccccc3-n3c(CN(C)C)ccc32)cc1` (stereo unspecified), the values for the Decrease in experiment [8] and in experiment [14] were 75% and 30%, respectively. For the same compound, the Ki in experiment [9] turned out to be 0.19 nM. The EC50 in experiment [10] is 810 nM. For the same compound, in [11], the Inhibition came out at 10%. For the same compound, the IC50 in [12] is 17 nM; in [13] (read-out: IC50), above 2000 nM.

Turning to `CCCC(=O)OC1=C(c2ccccc2)Sc2ccccc2-n2cccc21`, in experiment [7], the IC50 amounted to 4.88 nM.

As to `COc1ccc(C2=C(OC(=O)c3cc(OC)c(OC)c(OC)c3)c3cccn3-c3ccccc3S2)cc1`, the half-inhibitory concentration (IC50) entry in experiment [1] is “Not Active”.

As to `COc1ccc(C2=C(OC(=O)c3cc(OC)c(OC)c(OC)c3)c3cccn3-c3cc(Cl)ccc3S2)cc1`, the IC50 result in [13] is reported as “Not Active”.

In the case of `COc1ccc([C@H]2Sc3ccccc3-n3c(CN(C)C)ccc3[C@H]2OC(C)=O)cc1`, the EC50 in [10] was 710 nM. In addition, the values for the Decrease in [15] and in experiment [5] were 90% and 87%, respectively. In addition, in experiment [11], the Inhibition is on record as 56%. Also, the IC50 came out at 136 nM in [7] and 4450 nM in [16]. The compound also displayed an ED30 in [4] of 1500 nM.

Take `COc1ccc(C2=C(OC(C)=O)c3cccn3-c3cc(Cl)ccc3S2)cc1`: the IC50 in [7] was found to be 132 nM.

In the case of `COc1ccc([C@H]2Sc3ccc(Cl)cc3-n3c(CN(C)C)ccc3[C@H]2OC(C)=O)cc1`, in experiment [17], the ED30 turned out to be 880 nM. The EC50 in experiment [10] worked out at 660 nM. The Decrease is reported as 61% in [15] and 83% in experiment [5]. This compound registered an Inhibition in experiment [3] of 40%. Moreover, the IC50 in [7] worked out at 3.3 nM. For the same compound, the Ki in experiment [6] turned out to be 1.5 nM.

`CC(=O)OC1=C(c2ccccc2)Sc2ccc(Cl)cc2-n2cccc21`: the IC50 in experiment [7] was determined as 150 nM; in experiment [13] (read-out: IC50), 560 nM.

Consider `CC(=O)OC1=C(c2ccccc2)Sc2ccccc2-n2cccc21`, for which the IC50 in experiment [2] worked out at 220 nM; in [7], 6 nM.

For `COc1ccc(C2=C(OC(=O)N(C)C)c3cccn3-c3ccccc3S2)cc1`, the IC50 entry in experiment [18] is recorded as “Not Active”; in experiment [7], 420 nM.

With `COc1ccc(C2=C(OC(C)=O)c3cccn3-c3ccccc3S2)cc1`, the IC50 in [2] came to 340 nM; in experiment [7], 0.13 nM. Moreover, the EC50 in [10] worked out at 310 nM. In addition, the Decrease is 26% in experiment [15] and 86% in experiment [5]. The compound also registered an Inhibition in [19] of 27%.

As to `COc1ccc(C2=C(OC(C)=O)c3cccn3-c3cc(C(F)(F)F)ccc3S2)cc1`, the IC50 is on record as above 2000 nM in [7] and “Not Active” in experiment [1].

For `CCCC(=O)OC1=C(c2ccc(OC)cc2)Sc2ccccc2-n2cccc21`, the IC50 in experiment [2] worked out at 150 nM; in [7], 16 nM.

For `CCCCC(=O)OC1=C(c2ccccc2)Sc2ccccc2-n2cccc21`, in experiment [2], the IC50 is 610 nM.

In the case of `CC(=O)OC1=C(c2ccccc2)Sc2ccc(Cl)cc2-n2c(CN(C)C)ccc21`, the half-inhibitory concentration (IC50) was 960 nM in [7] and above 2000 nM in [13] (read-out: IC50).

As to `COc1ccc(C2=C(OC(C)=O)c3ccc(CN(C)C)n3-c3cc(Cl)ccc3S2)cc1`, the IC50 in experiment [13] (read-out: IC50) was above 2000 nM.

Consider `CC(=O)O[C@@H]1c2ccc(CN(C)C)n2-c2cc(C(F)(F)F)ccc2S[C@@H]1c1ccccc1`, for which the IC50 in experiment [7] is reported as 300 nM.

For `CC(=O)OC1=C(c2ccccc2)Sc2ccccc2-n2c(CN(C)C)ccc21`, the IC50 in experiment [13] (read-out: IC50) was above 2000 nM.

Take `CC(=O)O[C@@H]1c2ccc(CN(C)C)n2-c2cc(Cl)ccc2S[C@@H]1c1ccccc1`: the IC50 entry in experiment [18] is “Not Active”; in experiment [20], 1230 nM.

For orientation: inhibition means how much of the control response was suppressed. Higher therefore signals strong suppression. For the compound `COc1ccc([C@@H]2Sc3ccccc3N(CCN(C)C)C(=O)[C@@H]2OC(C)=O)cc1` [DILTIAZEM], the Decrease in experiment [8] turned out to be 78%; in experiment [21] it was 94%. Further, the ED30 in experiment [17] turned out to be 70 nM. Also, 100 µM produced 88% inhibition in experiment [22]. For the same compound, the EC50 in experiment [23] was 790 nM.
